What was measured:
[1] = system: HeLa; experiment: Antiproliferative activity against human HeLa cells after 2 days by spectrophotometric analysis; type: functional; details: 48 h
Summary of the method: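 Cells from ATCC were kept in RPMI 1640 with 5% FBS. They were exposed to graded concentrations in DMSO/RPMI for 48 h at 37 C under 5% CO2, then fixed with 50% trichloroacetic acid. Cellular protein was read at 540 nm at time zero and at 48 h, with and without compound. TGI (100% growth inhibition) was taken from the concentration-response curve.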

[2] = system: HepG2; experiment: Antiproliferative activity against human HepG2 cells after 2 days by spectrophotometric analysis; type: functional; details: HepG2, 48 h
[3] = biological target: Activated CDC42 kinase 1 (Homo sapiens) (UniProt Q07912); experiment: Inhibition of human ACK1 at 10 uM using EAIYAAPFAKKK as substrate by [gamma-33P]-ATP assay relative to control
Summary of the method: (§1)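 Commercial kinase panel screen at a single concentration of 10 μM. % inhibition was calculated as 100 minus % activity.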

[4] = biological target: RAC-alpha serine/threonine-protein kinase (Homo sapiens) (UniProt P31749); experiment: Inhibition of human AKT1 at 10 uM using KGSGSGRPRTSSFAEG as substrate by [gamma-33P]-ATP assay relative to control; summary of the method: as §1
[5] = biological target: Tyrosine-protein kinase JAK1 (Homo sapiens) (UniProt P23458); experiment: Inhibition of human JAK1 at 10 uM using poly[Glu:Tyr] (4:1) as substrate by [gamma-33P]-ATP assay relative to control; summary of the method: as §1
[6] = biological target: Mitogen-activated protein kinase 8 (Homo sapiens) (UniProt P45983); experiment: Inhibition of human JNK1 at 10 uM using ATF2 as substrate by [gamma-33P]-ATP assay relative to control; summary of the method: as §1
[7] = biological target: Ribosomal protein S6 kinase beta-1 (Homo sapiens) (UniProt P23443); experiment: Inhibition of human RPS6KB1 at 10 uM using KKRNRTLTK as substrate by [gamma-33P]-ATP assay relative to control
Summary of the method: (§2)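 Kinase-panel profiling (50 oncogenic kinases) run by an outside contract service. The test compound was tested at a single concentration of 10 μM. Percent inhibition was calculated as 100 minus % remaining activity.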

[8] = biological target: Serine/threonine-protein kinase PAK 4 (Homo sapiens) (UniProt O96013); experiment: Inhibition of human PAK4 at 10 uM using RRRLSFAEPG as substrate by [gamma-33P]-ATP assay relative to control; summary of the method: as §2
[9] = biological target: Fibroblast growth factor receptor 1 (Homo sapiens) (UniProt P11362); experiment: Inhibition of human FGFR1 at 10 uM using KKKSPGEYVNIEFG as substrate by [gamma-33P]-ATP assay relative to control; summary of the method: as §1
[10] = biological target: Tyrosine-protein kinase Fgr (Homo sapiens) (UniProt P09769); experiment: Inhibition of human FGR at 10 uM using poly[Glu:Tyr] (4:1) as substrate by [gamma-33P]-ATP assay relative to control; summary of the method: as §1
[11] = biological target: Serine/threonine-protein kinase PLK1 (Homo sapiens, UniProt P53350); experiment: Inhibition of human PLK1 at 10 uM using casein as substrate by [gamma-33P]-ATP assay relative to control; summary of the method: as §2
[12] = biological target: Proto-oncogene tyrosine-protein kinase receptor Ret (Homo sapiens) (UniProt P07949); experiment: Inhibition of human RET at 10 uM using MEK1 (K97R) as substrate by [gamma-33P]-ATP assay relative to control; summary of the method: as §2
[13] = biological target: Proto-oncogene tyrosine-protein kinase ROS (Homo sapiens) (UniProt P08922); experiment: Inhibition of human ROS at 10 uM using KKKSPGEYVNIEFG as substrate by [gamma-33P]-ATP assay relative to control; summary of the method: as §2
[14] = biological target: High affinity nerve growth factor receptor (Homo sapiens) (UniProt P04629); experiment: Inhibition of human TRKA at 10 uM using poly[Glu:Tyr] (4:1) as substrate by [gamma-33P]-ATP assay relative to control; summary of the method: as §2
[15] = biological target: Tyrosine-protein kinase receptor TYRO3 (Homo sapiens) (UniProt Q06418); experiment: Inhibition of human TYRO3 at 10 uM using poly[Glu:Tyr] (4:1) as substrate by [gamma-33P]-ATP assay relative to control; summary of the method: as §2
[16] = biological target: T1, Tyrosine-protein kinase receptor UFO (Homo sapiens, UniProt P30530); experiment: Inhibition of human AXL using EAIYAAPFAKKK as substrate by [gamma-33P]-ATP assay
T1 sequence (P30530 whole entry): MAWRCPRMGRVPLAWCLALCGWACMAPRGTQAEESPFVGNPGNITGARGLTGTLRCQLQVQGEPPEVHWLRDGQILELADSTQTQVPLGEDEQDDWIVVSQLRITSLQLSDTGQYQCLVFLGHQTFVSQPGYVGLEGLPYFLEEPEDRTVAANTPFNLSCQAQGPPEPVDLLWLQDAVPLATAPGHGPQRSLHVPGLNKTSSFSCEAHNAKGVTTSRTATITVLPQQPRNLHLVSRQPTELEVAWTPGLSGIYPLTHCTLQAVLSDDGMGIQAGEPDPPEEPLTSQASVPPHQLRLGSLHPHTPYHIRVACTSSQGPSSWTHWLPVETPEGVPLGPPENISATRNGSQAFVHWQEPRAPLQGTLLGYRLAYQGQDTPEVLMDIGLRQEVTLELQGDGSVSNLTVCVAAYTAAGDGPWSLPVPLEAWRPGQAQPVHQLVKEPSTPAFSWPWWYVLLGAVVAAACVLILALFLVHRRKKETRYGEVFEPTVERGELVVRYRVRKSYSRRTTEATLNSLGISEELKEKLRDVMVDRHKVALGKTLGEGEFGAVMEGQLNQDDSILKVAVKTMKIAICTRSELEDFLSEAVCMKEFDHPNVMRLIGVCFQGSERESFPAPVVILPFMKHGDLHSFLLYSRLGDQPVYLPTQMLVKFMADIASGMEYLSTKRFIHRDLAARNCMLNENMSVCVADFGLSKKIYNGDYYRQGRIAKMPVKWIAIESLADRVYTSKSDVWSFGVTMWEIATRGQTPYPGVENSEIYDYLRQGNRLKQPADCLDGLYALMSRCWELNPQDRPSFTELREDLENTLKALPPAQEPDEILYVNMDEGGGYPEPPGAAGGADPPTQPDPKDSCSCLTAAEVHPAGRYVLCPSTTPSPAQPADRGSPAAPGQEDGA

[17] = biological target: Focal adhesion kinase 1 (Homo sapiens, UniProt Q05397); experiment: Inhibition of human FAK using poly[Glu:Tyr] (4:1) as substrate by [gamma-33P]-ATP assay
[18] = biological target: Tyrosine-protein kinase SYK (Homo sapiens, UniProt P43405); experiment: Inhibition of human SYK using poly[Glu:Tyr] (4:1) as substrate by [gamma-33P]-ATP assay
[19] = system: IMR-32; experiment: Antiproliferative activity against human IMR32 cells after 2 days by spectrophotometric analysis; type: functional; details: IMR-32, 48 h
[20] = system: MV4-11; experiment: Antiproliferative activity against human MV4-11 cells after 2 days by spectrophotometric analysis; type: functional; details: MV4-11, 48 h
[21] = system: PANC-1; experiment: Antiproliferative activity against human PANC1 cells after 2 days by spectrophotometric analysis; type: functional; details: PANC-1, 48 h

Sequence of RAC-alpha serine/threonine-protein kinase (Homo sapiens) (P31749 whole entry): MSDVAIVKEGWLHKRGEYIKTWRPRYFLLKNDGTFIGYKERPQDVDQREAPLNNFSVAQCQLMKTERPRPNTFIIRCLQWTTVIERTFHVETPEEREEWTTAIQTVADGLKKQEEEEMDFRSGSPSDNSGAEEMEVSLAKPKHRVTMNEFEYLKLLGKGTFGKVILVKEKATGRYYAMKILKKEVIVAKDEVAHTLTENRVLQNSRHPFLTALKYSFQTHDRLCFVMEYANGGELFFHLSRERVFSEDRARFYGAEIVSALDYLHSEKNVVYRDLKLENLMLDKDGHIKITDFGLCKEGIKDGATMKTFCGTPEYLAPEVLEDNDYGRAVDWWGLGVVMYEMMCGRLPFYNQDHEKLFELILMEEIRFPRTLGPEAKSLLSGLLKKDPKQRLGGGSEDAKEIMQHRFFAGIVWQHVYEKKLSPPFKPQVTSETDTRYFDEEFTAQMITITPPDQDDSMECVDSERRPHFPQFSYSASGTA
Sequence of High affinity nerve growth factor receptor (Homo sapiens) (P04629 33-796 limits assumed): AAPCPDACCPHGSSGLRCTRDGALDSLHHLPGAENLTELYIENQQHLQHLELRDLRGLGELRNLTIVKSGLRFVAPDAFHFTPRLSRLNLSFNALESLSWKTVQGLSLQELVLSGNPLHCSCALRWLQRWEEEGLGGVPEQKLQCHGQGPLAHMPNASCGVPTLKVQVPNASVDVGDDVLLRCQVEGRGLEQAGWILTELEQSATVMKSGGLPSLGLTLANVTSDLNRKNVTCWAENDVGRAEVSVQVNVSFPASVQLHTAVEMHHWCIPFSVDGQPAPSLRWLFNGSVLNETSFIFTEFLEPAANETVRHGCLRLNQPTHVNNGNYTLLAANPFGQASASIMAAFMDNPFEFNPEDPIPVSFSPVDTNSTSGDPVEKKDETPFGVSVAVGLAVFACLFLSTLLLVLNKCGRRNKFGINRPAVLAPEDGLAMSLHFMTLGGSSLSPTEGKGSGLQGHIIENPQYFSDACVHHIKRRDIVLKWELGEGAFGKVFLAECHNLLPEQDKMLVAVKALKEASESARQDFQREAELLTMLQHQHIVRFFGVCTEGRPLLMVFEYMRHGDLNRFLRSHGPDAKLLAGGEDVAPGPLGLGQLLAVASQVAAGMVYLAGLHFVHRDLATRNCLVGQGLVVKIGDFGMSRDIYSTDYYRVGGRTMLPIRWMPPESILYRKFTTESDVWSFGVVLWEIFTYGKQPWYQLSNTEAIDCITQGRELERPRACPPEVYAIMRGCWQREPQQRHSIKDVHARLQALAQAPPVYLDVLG
Sequence of Serine/threonine-protein kinase PAK 4 (Homo sapiens) (O96013 whole entry, looked up): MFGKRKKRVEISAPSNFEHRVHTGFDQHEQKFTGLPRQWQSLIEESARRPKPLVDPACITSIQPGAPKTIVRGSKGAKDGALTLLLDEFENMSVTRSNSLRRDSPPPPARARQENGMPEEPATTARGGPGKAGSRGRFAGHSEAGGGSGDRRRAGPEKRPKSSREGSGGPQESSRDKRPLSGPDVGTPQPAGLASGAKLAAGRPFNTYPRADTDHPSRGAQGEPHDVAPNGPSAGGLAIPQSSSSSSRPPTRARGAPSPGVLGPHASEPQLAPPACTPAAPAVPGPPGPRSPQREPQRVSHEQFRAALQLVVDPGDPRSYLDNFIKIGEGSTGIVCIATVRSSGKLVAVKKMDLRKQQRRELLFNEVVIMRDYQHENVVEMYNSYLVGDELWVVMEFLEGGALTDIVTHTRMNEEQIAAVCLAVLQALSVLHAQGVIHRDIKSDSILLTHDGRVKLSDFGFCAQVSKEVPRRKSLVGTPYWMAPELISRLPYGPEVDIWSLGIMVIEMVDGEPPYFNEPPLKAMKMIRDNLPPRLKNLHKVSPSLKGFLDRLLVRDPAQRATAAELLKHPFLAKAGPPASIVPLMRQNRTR
Sequence of Serine/threonine-protein kinase PLK1 (P53350 whole entry): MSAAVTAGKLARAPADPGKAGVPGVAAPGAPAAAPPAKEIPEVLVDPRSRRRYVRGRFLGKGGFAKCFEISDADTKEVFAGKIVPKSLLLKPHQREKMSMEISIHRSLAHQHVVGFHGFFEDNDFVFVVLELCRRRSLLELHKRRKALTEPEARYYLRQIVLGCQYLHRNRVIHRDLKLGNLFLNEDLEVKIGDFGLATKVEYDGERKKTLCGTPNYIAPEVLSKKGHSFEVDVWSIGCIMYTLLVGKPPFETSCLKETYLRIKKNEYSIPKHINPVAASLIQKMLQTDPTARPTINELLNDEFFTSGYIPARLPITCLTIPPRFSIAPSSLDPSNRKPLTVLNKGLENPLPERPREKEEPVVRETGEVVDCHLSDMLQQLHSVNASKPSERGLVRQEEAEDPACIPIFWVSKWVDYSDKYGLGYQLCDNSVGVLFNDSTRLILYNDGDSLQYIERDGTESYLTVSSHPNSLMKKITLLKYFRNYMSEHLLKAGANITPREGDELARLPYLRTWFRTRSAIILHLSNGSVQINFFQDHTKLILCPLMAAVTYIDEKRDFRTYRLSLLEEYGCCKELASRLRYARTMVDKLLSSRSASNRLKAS
Sequence of Ribosomal protein S6 kinase beta-1 (Homo sapiens) (P23443 whole entry, looked up): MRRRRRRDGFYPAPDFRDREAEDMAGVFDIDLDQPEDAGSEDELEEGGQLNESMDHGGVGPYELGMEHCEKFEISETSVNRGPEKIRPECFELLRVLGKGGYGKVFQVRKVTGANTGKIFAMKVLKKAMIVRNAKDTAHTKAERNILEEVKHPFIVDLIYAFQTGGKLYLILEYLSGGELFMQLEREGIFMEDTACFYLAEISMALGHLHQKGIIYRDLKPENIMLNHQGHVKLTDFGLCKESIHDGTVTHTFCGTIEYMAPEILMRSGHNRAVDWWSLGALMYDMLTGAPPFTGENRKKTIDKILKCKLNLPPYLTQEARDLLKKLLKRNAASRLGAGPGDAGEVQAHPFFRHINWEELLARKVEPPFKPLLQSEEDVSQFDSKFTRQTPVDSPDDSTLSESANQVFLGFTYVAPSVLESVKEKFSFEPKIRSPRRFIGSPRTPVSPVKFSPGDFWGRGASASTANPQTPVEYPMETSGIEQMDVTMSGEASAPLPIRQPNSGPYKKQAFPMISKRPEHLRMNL
Sequence of Fibroblast growth factor receptor 1 (Homo sapiens) (P11362 22-822 limits assumed): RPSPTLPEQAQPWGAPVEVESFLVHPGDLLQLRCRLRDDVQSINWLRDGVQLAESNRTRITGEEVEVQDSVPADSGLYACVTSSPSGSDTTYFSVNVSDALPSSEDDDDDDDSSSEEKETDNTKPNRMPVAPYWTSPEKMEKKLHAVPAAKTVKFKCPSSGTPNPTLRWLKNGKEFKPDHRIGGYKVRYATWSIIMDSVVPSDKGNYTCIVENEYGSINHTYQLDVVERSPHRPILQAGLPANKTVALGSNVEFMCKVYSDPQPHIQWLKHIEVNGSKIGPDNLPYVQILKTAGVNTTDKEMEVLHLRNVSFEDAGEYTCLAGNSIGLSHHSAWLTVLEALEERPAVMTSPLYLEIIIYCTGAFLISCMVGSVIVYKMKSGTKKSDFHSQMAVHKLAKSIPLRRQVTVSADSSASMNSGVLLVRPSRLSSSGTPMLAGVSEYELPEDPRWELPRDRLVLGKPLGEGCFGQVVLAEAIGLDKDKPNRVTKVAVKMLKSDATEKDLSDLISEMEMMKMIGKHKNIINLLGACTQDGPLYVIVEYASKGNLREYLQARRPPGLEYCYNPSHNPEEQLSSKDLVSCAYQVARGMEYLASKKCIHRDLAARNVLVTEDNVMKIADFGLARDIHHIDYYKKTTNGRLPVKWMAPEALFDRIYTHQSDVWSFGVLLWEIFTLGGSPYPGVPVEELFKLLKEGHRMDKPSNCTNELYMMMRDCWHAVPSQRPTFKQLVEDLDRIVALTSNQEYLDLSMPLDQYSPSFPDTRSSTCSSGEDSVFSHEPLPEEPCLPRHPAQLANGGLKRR
Sequence of Proto-oncogene tyrosine-protein kinase receptor Ret (Homo sapiens) (P07949 whole entry): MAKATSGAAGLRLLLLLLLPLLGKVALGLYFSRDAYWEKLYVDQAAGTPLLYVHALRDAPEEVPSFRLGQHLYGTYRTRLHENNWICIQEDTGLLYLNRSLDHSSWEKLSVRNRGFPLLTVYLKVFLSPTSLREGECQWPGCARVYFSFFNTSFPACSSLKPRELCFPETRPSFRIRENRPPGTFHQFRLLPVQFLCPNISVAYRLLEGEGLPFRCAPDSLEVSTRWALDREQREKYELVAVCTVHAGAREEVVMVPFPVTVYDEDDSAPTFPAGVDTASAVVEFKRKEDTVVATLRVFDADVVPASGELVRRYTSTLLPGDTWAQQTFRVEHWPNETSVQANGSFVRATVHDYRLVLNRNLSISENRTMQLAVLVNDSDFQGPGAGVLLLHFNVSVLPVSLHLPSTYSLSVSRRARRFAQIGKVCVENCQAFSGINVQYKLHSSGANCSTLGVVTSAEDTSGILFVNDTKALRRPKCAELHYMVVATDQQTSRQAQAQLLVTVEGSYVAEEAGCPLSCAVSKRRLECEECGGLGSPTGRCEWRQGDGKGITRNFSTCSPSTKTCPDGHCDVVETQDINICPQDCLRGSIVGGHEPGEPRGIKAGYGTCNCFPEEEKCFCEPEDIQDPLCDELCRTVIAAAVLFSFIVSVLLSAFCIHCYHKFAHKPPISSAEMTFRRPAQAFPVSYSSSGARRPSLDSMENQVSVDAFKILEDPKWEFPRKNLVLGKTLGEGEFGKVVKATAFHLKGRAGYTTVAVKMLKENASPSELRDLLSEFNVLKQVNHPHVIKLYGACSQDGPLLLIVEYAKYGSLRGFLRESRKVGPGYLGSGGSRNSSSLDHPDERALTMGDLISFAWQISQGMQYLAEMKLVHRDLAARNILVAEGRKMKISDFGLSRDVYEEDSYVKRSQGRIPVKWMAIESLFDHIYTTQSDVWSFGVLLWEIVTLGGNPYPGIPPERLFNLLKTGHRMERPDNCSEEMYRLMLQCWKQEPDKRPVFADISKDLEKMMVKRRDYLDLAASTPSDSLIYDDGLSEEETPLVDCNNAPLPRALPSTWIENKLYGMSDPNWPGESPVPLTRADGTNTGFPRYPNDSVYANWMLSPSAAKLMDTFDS

## CC(=O)N1CCN(c2ccc(Nc3ncc(C(F)(F)F)c(N4Cc5cccc(N(C)S(C)(=O)=O)c5C4)n3)cc2)CC1
[1]
  GI50: 730 nM
[2]
  GI50: 1400 nM
[3]
  inhibition: 91.1%
[4]
  inhibition: -3.6%
[5]
  inhibition: 75.4%
[6]
  inhibition: 45.1%
[7]
  inhibition: 65.5%
[8]
  inhibition: 16.2%
[9]
  inhibition: 26%
[10]
  inhibition: 80.6%
[11]
  inhibition: 95.2%
[12]
  inhibition: 85.2%
[13]
  inhibition: 92.2%
[14]
  inhibition: 92.2%
[15]
  inhibition: 87.7%
[16]
  IC50: < 0.5 nM
[17]
  IC50: 11 nM
[18]
  IC50: 5.1 nM
[19]
  GI50: 260 nM
[20]
  GI50: 100 nM
[21]
  GI50: 430 nM
